Test results published in ChEMBL document CHEMBL4261537, “Synthesis and pharmacological evaluation of multi-functional homoisoflavonoid derivatives as potent inhibitors of monoamine oxidase B and cholinesterase for the treatment of Alzheimer's disease” (Medchemcomm, 2017).

How the values were obtained:
Mus musculus [1] = experiment: Acute toxicity in Kunming mouse assessed as change in mental behavior up to 2000 mg/kg, po administered as single dose up to 2 weeks; assay type: organism-based; settings: in vivo, 336 h
Outline: (§1)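 Male Kunming mice (18-22g), acclimatised 4 days, fasted 12 h; single oral dose of 677, 1333 or 2000 mg/kg suspended in 0.5% CMC-Na (0.4 ml per mouse), vehicle group 0 mg/kg; 20 mice in 4 groups. Watched continuously for 4 h for abnormal behaviour and deaths, then intermittently to 24 h; observation over 14 days.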

Cholinesterase [2] = target: T1, Cholinesterase (Equus caballus, UniProt P81908); experiment: Inhibition of equine serum BuChE using S-butyrylthiocholine iodide as substrate preincubated for 5 mins followed by substrate addition measured at 1 to 3 mins time interval by Ellman's method; assay type: ADME
[3] = Effective permeability of the compound at 0.1 mg/ml after 16 hrs by PAMPA; assay type: ADME; settings: read-out: Peff
Outline: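 Porcine brain lipid in dodecane (20 mg/mL) coated on PVDF filter. Compound stock 5 mg/mL in DMSO, diluted 50-fold into PBS/EtOH (70:30) to 0.1 mg/mL in donor wells; acceptor holds PBS/EtOH (70:30). Incubated 16 h at 25°C. UV plate read at five wavelengths, four wells, at least three runs. Pe derived from acceptor absorbance versus theoretical equilibrium absorbance.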

[4] = target: T2, Amine oxidase [flavin-containing] B (Homo sapiens, UniProt P27338); experiment: Time-dependent inhibition of recombinant human MAO-B at 0.003 uM using p-tyramine as substrate preincubated for 15 to 60 mins followed by substrate addition and compound dilution to IC50 by Amplex red reagent based fluorescence assay
T2 sequence (P27338 whole entry): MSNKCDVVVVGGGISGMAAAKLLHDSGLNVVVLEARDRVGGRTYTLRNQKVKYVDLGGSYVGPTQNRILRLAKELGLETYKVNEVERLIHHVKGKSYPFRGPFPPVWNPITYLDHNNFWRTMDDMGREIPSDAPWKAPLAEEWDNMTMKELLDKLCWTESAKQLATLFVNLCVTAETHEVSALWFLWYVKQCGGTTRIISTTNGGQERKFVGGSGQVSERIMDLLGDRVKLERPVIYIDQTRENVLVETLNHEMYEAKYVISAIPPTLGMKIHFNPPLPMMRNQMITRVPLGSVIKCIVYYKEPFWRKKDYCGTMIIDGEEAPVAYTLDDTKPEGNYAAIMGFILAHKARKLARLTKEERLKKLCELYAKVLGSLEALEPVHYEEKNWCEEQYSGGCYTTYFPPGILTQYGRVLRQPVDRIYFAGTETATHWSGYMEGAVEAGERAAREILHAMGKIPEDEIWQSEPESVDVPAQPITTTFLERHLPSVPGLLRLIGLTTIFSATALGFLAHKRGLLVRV

[5] = target: T3, Amine oxidase [flavin-containing] A (Homo sapiens, UniProt P21397); experiment: Inhibition of recombinant human MAO-A assessed as reduction in H2O2 production using p-tyramine as substrate preincubated for 15 mins followed by substrate addition by Amplex red reagent based fluorescence assay
T3 sequence (P21397 whole entry): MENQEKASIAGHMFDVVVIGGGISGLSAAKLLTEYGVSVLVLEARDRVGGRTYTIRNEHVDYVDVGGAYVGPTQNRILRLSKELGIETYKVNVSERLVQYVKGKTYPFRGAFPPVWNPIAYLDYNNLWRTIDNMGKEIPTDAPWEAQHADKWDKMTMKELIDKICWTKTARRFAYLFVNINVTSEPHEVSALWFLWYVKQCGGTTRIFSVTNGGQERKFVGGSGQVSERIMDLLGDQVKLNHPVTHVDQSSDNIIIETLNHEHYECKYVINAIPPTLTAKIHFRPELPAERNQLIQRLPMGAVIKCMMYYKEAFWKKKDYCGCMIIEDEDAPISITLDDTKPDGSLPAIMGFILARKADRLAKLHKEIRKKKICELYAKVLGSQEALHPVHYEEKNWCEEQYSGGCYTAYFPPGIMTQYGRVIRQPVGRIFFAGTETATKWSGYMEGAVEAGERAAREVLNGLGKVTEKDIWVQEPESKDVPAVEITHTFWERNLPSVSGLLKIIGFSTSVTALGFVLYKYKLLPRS

[6] = Selectivity index, ratio of IC50 for equine serum BuChE to IC50 for electric eel AChE
Mus musculus [7] = experiment: Acute toxicity in Kunming mouse assessed as change in body weight up to 2000 mg/kg, po administered as single dose up to 2 weeks; assay type: organism-based; settings: in vivo, 336 h
Homo sapiens [8] = organism: Homo sapiens; experiment: Selectivity index, ratio of IC50 for human serum BuChE to IC50 for human erythrocytes AChE
[9] = target: T2, Amine oxidase [flavin-containing] B; experiment: Non-competitive inhibition of recombinant human MAO-B assessed as reduction in H2O2 production at 0.015 to 0.06 uM using p-tyramine as substrate preincubated for 15 mins followed by substrate addition by Lineweaver-Burk plot analysis
Acetylcholinesterase [10] = target: T4, Acetylcholinesterase (Electrophorus electricus, UniProt O42275); experiment: Inhibition of electric eel AChE using acetylthiocholine iodide as substrate preincubated for 5 mins followed by substrate addition measured at 1 to 3 mins time interval by Ellman's method
Acetylcholinesterase [11] = target: Acetylcholinesterase (Homo sapiens, UniProt P22303); experiment: Inhibition of human erythrocytes AChE using acetylthiocholine iodide as substrate preincubated for 5 mins followed by substrate addition measured at 1 to 3 mins time interval by Ellman's method
Acetylcholinesterase [12] = target: T4, Acetylcholinesterase; experiment: Mixed-type inhibition of electric eel AChE using varying levels of acetylthiocholine iodide as substrate measured at 1 to 3 mins time interval by Lineweaver-Burk plot analysis
Outline: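 Electric eel AChE assayed by Ellman's method at […] substrate 0.05-0.25 mM, without inhibitor and with inhibitor at 0.5, 1.0 or 2.0 μM; activity read at 0, 1, 2, 3 min. Lineweaver–Burk plots built; their slopes plotted against inhibitor concentration, Ki taken as the negative x-axis intercept.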

Homo sapiens [13] = organism: Homo sapiens; experiment: Selectivity index, ratio of IC50 for recombinant human MAO-A to IC50 for recombinant human MAO-B
[14] = target: T2, Amine oxidase [flavin-containing] B; experiment: Reversible inhibition of recombinant human MAO-B at 0.003 uM using p-tyramine as substrate preincubated for 15 to 60 mins followed by substrate addition and compound dilution to IC50 by Amplex red reagent based fluorescence assay
Mus musculus [15] = experiment: Acute toxicity in Kunming mouse assessed as damage to heart up to 2000 mg/kg, po administered as single dose measured after 14 days; assay type: organism-based; settings: in vivo, 336 h
Outline: (§2)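 Male Kunming mice given one oral dose (0, 677, 1333, 2000 mg/kg) in 0.5% CMC-Na after a 12 h fast; after 14 days of observation, animals sacrificed and liver, heart and kidneys visually examined for damage.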

Mus musculus [16] = experiment: Acute toxicity in Kunming mouse assessed as damage to liver up to 2000 mg/kg, po administered as single dose measured after 14 days; assay type: organism-based; settings: in vivo, 336 h; outline: as §2
Mus musculus [17] = experiment: Acute toxicity in Kunming mouse assessed as damage to kidney up to 2000 mg/kg, po administered as single dose measured after 14 days; assay type: organism-based; settings: in vivo, 336 h; outline: as §2
Mus musculus [18] = experiment: Acute toxicity in Kunming mouse assessed as fatality up to 2000 mg/kg, po administered as single dose up to 2 weeks; assay type: organism-based; settings: in vivo, 336 h; outline: as §1
Cholinesterase [19] = target: T5, Cholinesterase (Homo sapiens, UniProt P06276); experiment: Inhibition of human serum BuChE using S-butyrylthiocholine iodide as substrate preincubated for 5 mins followed by substrate addition measured at 1 to 3 mins time interval by Ellman's method; assay type: ADME
[20] = target: T2, Amine oxidase [flavin-containing] B; experiment: Inhibition of recombinant human MAO-B assessed as reduction in H2O2 production using p-tyramine as substrate preincubated for 15 mins followed by substrate addition by Amplex red reagent based fluorescence assay
Outline: (§3)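 Human MAO-A or MAO-B, each set to the same control reaction velocity. Preincubated with compound 15 min at 37°C in the dark, in sodium phosphate buffer with DMSO. Then 200 μM Amplex Red (final) added with 1 U/mL HRP and 1 mM p-tyramine. Run in triplicate, mean ± SD.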

Cholinesterase [21] = target: T5, Cholinesterase; experiment: Inhibition of human serum BuChE at 100 uM using S-butyrylthiocholine iodide as substrate preincubated for 5 mins followed by substrate addition measured at 1 to 3 mins time interval by Ellman's method
Outline: (§4)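 Ellman assay: compound diluted in 50 mM Tris-HCl pH 8.0 with 0.1 M NaCl, 0.02 M MgCl2 (DMSO 1%). Preincubated 5 min at 37°C with 1.5 mM DTNB and BuChE (0.12 U/mL in Tris with 0.1% BSA); 15 mM S-butyrylthiocholine iodide added; absorbance at 405 nm read at 0, 1, 2, 3 min.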

Cholinesterase [22] = target: T1, Cholinesterase; experiment: Inhibition of equine serum BuChE at 100 uM using S-butyrylthiocholine iodide as substrate preincubated for 5 mins followed by substrate addition measured at 1 to 3 mins time interval by Ellman's method; settings: horse; outline: as §4
[23] = target: T3, Amine oxidase [flavin-containing] A; experiment: Inhibition of recombinant human MAO-A assessed as reduction in H2O2 production at 100 uM using p-tyramine as substrate preincubated for 15 mins followed by substrate addition by Amplex red reagent based fluorescence assay
Outline: as §3, with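 “p-tyramine. Resorufin fluorescence read at 37°C (ex 545/em 590 nm), background from enzyme-free wells subtracted.” for “p-tyramine.”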

[24] = target: T2, Amine oxidase [flavin-containing] B; experiment: Inhibition of recombinant human MAO-B assessed as reduction in H2O2 production at 100 uM using p-tyramine as substrate preincubated for 15 mins followed by substrate addition by Amplex red reagent based fluorescence assay
Outline: as §3, with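 “p-tyramine. Resorufin fluorescence read at 37°C (ex 545/em 590 nm), background from enzyme-free wells subtracted.” for “p-tyramine.”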

T4 sequence (O42275 whole entry): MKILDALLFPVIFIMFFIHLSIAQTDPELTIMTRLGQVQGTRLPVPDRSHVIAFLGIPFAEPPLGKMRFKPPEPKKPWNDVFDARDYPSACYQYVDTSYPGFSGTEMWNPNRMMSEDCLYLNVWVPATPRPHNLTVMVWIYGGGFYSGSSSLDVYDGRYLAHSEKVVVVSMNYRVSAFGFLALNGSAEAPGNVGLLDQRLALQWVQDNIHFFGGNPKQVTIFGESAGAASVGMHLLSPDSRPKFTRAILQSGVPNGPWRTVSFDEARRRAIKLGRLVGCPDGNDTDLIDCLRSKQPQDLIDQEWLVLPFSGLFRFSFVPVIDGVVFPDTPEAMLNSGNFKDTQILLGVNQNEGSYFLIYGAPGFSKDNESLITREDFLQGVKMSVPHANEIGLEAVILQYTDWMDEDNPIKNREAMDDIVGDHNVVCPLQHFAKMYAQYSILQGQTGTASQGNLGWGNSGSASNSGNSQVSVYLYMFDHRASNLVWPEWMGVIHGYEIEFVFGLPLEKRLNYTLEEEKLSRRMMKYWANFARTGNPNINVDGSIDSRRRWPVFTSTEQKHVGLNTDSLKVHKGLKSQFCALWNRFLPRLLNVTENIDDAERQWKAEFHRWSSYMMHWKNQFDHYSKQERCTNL
T1 sequence (P81908 whole entry): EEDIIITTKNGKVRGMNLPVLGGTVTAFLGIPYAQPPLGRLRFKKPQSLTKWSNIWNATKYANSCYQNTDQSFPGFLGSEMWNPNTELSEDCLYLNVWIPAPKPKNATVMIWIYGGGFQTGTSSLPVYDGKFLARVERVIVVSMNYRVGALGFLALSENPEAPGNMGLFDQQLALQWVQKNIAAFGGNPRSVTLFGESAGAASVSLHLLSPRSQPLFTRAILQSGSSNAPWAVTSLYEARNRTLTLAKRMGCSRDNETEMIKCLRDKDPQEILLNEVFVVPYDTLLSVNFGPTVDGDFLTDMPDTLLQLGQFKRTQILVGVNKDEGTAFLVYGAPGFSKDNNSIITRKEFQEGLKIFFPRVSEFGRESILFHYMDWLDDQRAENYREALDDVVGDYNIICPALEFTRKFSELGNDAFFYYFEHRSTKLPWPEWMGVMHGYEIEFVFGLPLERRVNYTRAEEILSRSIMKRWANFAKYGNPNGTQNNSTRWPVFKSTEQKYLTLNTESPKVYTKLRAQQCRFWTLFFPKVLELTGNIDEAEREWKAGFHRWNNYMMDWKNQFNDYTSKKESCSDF
T5 sequence (P06276 whole entry): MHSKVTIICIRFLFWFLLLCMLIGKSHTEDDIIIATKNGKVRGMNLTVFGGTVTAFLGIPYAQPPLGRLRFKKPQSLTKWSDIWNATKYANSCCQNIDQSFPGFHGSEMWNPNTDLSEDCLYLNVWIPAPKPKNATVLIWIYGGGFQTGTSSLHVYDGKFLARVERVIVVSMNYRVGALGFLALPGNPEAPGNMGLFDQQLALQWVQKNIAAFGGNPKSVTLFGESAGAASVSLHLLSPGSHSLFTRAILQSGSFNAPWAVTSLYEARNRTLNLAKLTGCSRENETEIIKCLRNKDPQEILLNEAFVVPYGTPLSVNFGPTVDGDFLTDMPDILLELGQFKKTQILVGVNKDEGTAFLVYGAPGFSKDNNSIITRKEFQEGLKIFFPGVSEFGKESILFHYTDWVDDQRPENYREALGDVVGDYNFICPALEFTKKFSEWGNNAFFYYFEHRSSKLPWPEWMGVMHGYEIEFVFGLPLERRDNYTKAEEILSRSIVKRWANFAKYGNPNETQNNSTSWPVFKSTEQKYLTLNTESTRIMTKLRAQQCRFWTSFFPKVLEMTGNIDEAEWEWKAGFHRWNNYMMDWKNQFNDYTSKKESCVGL
Chain of Acetylcholinesterase (Homo sapiens, UniProt P22303) (P22303 whole entry): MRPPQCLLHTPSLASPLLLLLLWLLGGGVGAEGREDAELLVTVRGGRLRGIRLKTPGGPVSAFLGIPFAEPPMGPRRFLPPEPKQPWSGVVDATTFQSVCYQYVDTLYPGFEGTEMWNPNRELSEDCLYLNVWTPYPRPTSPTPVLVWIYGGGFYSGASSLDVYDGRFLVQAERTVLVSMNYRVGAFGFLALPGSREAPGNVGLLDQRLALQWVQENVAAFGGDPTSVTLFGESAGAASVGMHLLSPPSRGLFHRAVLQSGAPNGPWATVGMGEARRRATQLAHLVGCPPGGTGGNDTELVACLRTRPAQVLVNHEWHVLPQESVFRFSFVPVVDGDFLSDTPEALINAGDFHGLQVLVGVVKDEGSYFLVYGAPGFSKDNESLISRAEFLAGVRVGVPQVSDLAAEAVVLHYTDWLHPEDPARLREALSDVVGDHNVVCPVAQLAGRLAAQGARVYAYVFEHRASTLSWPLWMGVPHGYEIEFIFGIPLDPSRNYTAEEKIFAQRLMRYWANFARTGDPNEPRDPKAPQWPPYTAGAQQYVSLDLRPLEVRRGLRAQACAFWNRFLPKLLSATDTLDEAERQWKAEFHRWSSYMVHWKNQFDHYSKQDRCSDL

Row | SMILES | IC50 (Cholinesterase [2]) | Ratio IC50 [6] | Ratio IC50 (Homo sapiens [8]) | IC50 (Acetylcholinesterase [10]) | IC50 (Acetylcholinesterase [11]) | Ratio IC50 (Homo sapiens [13]) | IC50 [20] | inhibition (INH) [23] | other results
1 | CN(C)CCOc1ccc(/C=C2\COc3ccccc3C2=O)cc1 | 28.7 µM | 32.3 | 14.2 | 0.89 µM | 0.657 µM | 1024 | 0.0372 µM |  | Activity (Mus musculus [1]): Non-Toxic; Papp at 16 h, 0.1 mg/ml [3]: 10.6 ×10⁻⁶ cm/s; TDI [4]: Not Active; IC50 [5]: 38.1 µM; Activity (Mus musculus [7]): Non-Toxic; Ki [9]: 0.551 µM; Ki (Acetylcholinesterase [12]): 0.404 µM; inhibition (INH) [14]: Active; Activity (Mus musculus [15]): Non-Toxic; Activity (Mus musculus [16]): Non-Toxic; Activity (Mus musculus [17]): Non-Toxic; Activity (Mus musculus [18]): Non-Toxic; IC50 (Cholinesterase [19]): 9.31 µM
2 | O=C1/C(=C/c2ccc(O)cc2)COc2ccccc21 |  | > 2.25 | 1.01 | 44.4 µM | 99.9 µM | > 413 | 0.242 µM | Not Active | inhibition (INH) (Cholinesterase [21]): Not Active; inhibition (INH) (Cholinesterase [22]): Not Active
3 | CCN(CC)CCCOc1ccccc1/C=C1\COc2ccccc2C1=O | 4.89 µM | 0.0892 |  | 54.8 µM |  |  |  | Not Active | inhibition (INH) [24]: Not Active
